Laboratory results published in ChEMBL document CHEMBL2062523, “Synthesis and evaluation of the quorum sensing inhibitory effect of substituted triazolyldihydrofuranones” (Bioorg Med Chem, 2012).
≈ marks a conversion by molar mass, not a printed value. Calls of active or inactive are those of the source. The rule behind the calls is not given here.

Experiments:
[1] = tested on: Escherichia coli; assay: Antibacterial activity against Escherichia coli JB523 after 20 hrs by broth microdilution assay; type: functional; details: JB523, 20 h
In short: (§1)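 EUCAST broth microdilution in triplicate, inoculum about 5 × 10^5 CFU/ml. Incubated 20 h at 37 °C, then OD590 read. Compounds from 100 mM DMSO stocks, diluted in water.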

[2] = tested on: Pseudomonas aeruginosa; assay: Antagonist activity at Pseudomonas aeruginosa QSIS2 LasR-mediated quorum sensing co-expressing SacB1 assessed as inhibition of 3-oxo-C12-HSL-induced luminescence at 0.1 mM after 24 hrs by reporter gene assay; type: functional
[3] = tested on: Burkholderia cenocepacia; assay: Antibacterial activity against Burkholderia cenocepacia LMG16656 after 20 hrs by broth microdilution assay; type: functional; details: LMG16656, 20 h; in short: as §1
[4] = Cytotoxicity against human MRC5 cells after 3 days by resazurin reduction assay; type: cell-based
In short: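 MRC-5 SV2 human lung fibroblasts in Earle's MEM with 5% FCSi, about 10^4 cells per well, exposed for 3 days at 37 °C and 5% CO2. Viability read by resazurin fluorescence (ex 550/em 590 nm) as % reduction versus untreated wells; CC50 derived.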

[5] = tested on: Pseudomonas aeruginosa; assay: Agonist activity at Pseudomonas aeruginosa QSIS2 LasR-mediated quorum sensing co-expressing SacB1 assessed as luminescence at 0.1 mM after 24 hrs by reporter gene assay; type: functional
[6] = tested on: Pseudomonas aeruginosa; assay: Antagonist activity at Pseudomonas aeruginosa QSIS2 LasR-mediated quorum sensing co-expressing SacB1 assessed as inhibition of 3-oxo-C12-HSL-induced luminescence at 1 mM […] by reporter gene assay; type: functional
[7] = tested on: Pseudomonas aeruginosa; assay: Agonist activity at Pseudomonas aeruginosa QSIS2 LasR-mediated quorum sensing coexpressing SacB1 assessed as […] by reporter gene assay; type: functional
[8] = tested on: Burkholderia cenocepacia; assay: Antimicrobial activity against Burkholderia cenocepacia LMG16656 assessed as reduction of biofilm biomass at 1 mM incubated for 24 hrs post-biofilm growth by crystal violet staining; type: functional, organism-based
In short: (§2)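 Mature-biofilm treatment: biofilms grown 24 h at 37 °C without compound, rinsed with saline, then fresh medium containing compound added for a further 24 h at 37 °C. Biomass measured by crystal violet (methanol fixation, acetic acid elution, A590). Reported as % of control biofilm; twelve wells, ≥2 repeats.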

[9] = tested on: Pseudomonas aeruginosa; assay: Antimicrobial activity against Pseudomonas aeruginosa PAO1 assessed as inhibition of biofilm formation at 1 mM after 24 hrs by crystal violet staining; type: functional; details: for inhibition at 1000 µM: PAO1, 24 h
In short: (§3)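 Overnight MH cultures resuspended in 2× MH at OD590 0.1 and mixed 1:1 with compound or water. Adhesion 4 h at 37 °C without agitation, then washed with saline. Refilled with 2× MH plus compound and incubated 20 h at 37 °C. Methanol-fixed, crystal violet stained, eluted with 33% acetic acid, A590 read. Expressed as % of untreated biofilm; n ≥ 24.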

[10] = tested on: Pseudomonas aeruginosa; assay: Agonist activity at Pseudomonas aeruginosa QSIS2 LasR-mediated quorum sensing co-expressing SacB1 assessed as luminescence after 24 hrs by reporter gene assay; type: functional
[11] = target: T1, Transcriptional activator protein LuxR (Aliivibrio fischeri) (UniProt P12746); assay: Antagonist activity at Vibrio fischeri LuxR-mediated quorum sensing expressed in Escherichia coli JB523 assessed as inhibition of C6-HSL-induced GFP expression at 0.1 mM after 24 hrs by reporter gene assay; type: functional
T1 sequence (whole entry): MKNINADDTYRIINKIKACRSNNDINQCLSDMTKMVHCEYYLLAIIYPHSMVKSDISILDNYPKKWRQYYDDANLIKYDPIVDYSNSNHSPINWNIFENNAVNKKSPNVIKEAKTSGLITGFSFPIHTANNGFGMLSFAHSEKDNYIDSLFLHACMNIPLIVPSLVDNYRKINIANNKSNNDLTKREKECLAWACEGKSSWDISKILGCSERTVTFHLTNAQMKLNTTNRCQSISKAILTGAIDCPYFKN
In short: (§4)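 JB523 GFP biosensor in LB/0.4% NaCl at OD590 0.1 with tetracycline 100 µg/ml final; compounds co-added with C6-HSL (5 µM). Plates kept 24 h at 30 °C, then GFP read at 485/510 nm. Each compound tested in twelve wells, assay repeated at least three times.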

[12] = target: T1, Transcriptional activator protein LuxR (Aliivibrio fischeri); assay: Antagonist activity at Vibrio fischeri LuxR expressed in Escherichia coli JB523 assessed as inhibition of C6-HSL-induced GFP expression at 0.5 mM after 24 hrs by reporter gene assay; type: functional; in short: as §4
[13] = tested on: Pseudomonas aeruginosa; assay: Antimicrobial activity against Pseudomonas aeruginosa PAO1 assessed as reduction of biofilm biomass at 1 mM incubated for 24 hrs post-biofilm growth by crystal violet staining; type: functional; parameters: scale not given: the % may be the effect or the level left; in short: as §2
[14] = tested on: Burkholderia cenocepacia; assay: Antimicrobial activity against Burkholderia cenocepacia LMG16656 assessed as reduction of cell viability at 1 mM after 24 hrs by CTB staining; type: functional, organism-based
In short: (§5)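 Overnight MH cultures were centrifuged, resuspended in 2× MH and set to OD590 0.1. Cells adhered 4 h at 37 °C, wells were washed with saline, then compound in 2× MH was added for 20 h at 37 °C. Viable cells were read by resazurin (CTB) fluorescence after 60 min (ex 535/em 590) as % of untreated biofilm; 12 wells, ≥2 repeats.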

[15] = tested on: Pseudomonas aeruginosa; assay: Antimicrobial activity against Pseudomonas aeruginosa PAO1 assessed as reduction of cell viability at 1 mM after 24 hrs by CTB staining; type: functional, organism-based; in short: as §5
[16] = tested on: Burkholderia cenocepacia; assay: Antimicrobial activity against Burkholderia cenocepacia LMG16656 assessed as reduction of cell viability at 1 mM incubated for 24 hrs post-biofilm growth by CTB staining; type: functional, organism-based
In short: (§6)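 Biofilms were grown 24 h at 37 °C in 2× MH (inoculum OD590 0.1) without compound. Wells were rinsed with saline, fresh medium with compound was added, and plates were held a further 24 h at 37 °C. Metabolically active cells were measured by CTB resazurin fluorescence after 60 min (ex 535/em 590) as % of control biofilm; n ≥ 24.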

[17] = tested on: Pseudomonas aeruginosa; assay: Agonist activity at Pseudomonas aeruginosa QSIS2 LasR-mediated quorum sensing co-expressing SacB1 assessed as luminescence at 0.25 mM after 24 hrs by reporter gene assay; type: functional
[18] = tested on: Burkholderia cenocepacia; assay: Antimicrobial activity against Burkholderia cenocepacia LMG16656 assessed as inhibition of biofilm formation at 1 mM after 24 hrs by crystal violet staining; type: functional; details: LMG16656, 24 h; in short: as §3
[19] = target: T1, Transcriptional activator protein LuxR (Aliivibrio fischeri); assay: Agonist activity at Vibrio fischeri LuxR-mediated quorum sensing expressed in Escherichia coli JB523 assessed as GFP expression at 0.5 mM after 24 hrs by reporter gene assay; type: functional
In short: (§7)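 E. coli JB523 (pJBA130, luxR-PluxI–GFP) overnight culture diluted to OD590 0.1 in LB with 0.4% NaCl, tetracycline 100 µg/ml final. Compounds 100–1000 µM added without signal; C6-HSL (5 µM) as positive control, water as negative. 24 h at 30 °C; GFP fluorescence ex 485/em 510 nm. Twelve wells per compound, ≥3 repeats.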

[20] = target: T1, Transcriptional activator protein LuxR (Aliivibrio fischeri); assay: Agonist activity at Vibrio fischeri LuxR-mediated quorum sensing expressed in Escherichia coli JB523 assessed as GFP expression at 0.1 mM after 24 hrs by reporter gene assay; type: functional; in short: as §7
[21] = target: T1, Transcriptional activator protein LuxR (Aliivibrio fischeri); assay: Agonist activity at Vibrio fischeri LuxR-mediated quorum sensing expressed in Escherichia coli JB523 assessed as GFP expression at 0.25 mM after 24 hrs by reporter gene assay; type: functional; in short: as §7
[22] = tested on: Pseudomonas aeruginosa; assay: Agonist activity at Pseudomonas aeruginosa QSIS2 LasR-mediated quorum sensing co-expressing SacB1 assessed as luminescence at 0.5 mM after 24 hrs by reporter gene assay; type: functional
[23] = target: T1, Transcriptional activator protein LuxR (Aliivibrio fischeri); assay: Agonist activity at Vibrio fischeri LuxR-mediated quorum sensing expressed in Escherichia coli JB523 assessed as GFP expression at 1 mM after 24 hrs by reporter gene assay; type: functional; in short: as §7
[24] = tested on: Pseudomonas aeruginosa; assay: Antibacterial activity against Pseudomonas aeruginosa QSIS2 after 20 hrs by broth microdilution assay; type: functional; details: QSIS2, 20 h; in short: as §1
[25] = tested on: Pseudomonas aeruginosa; assay: Antagonist activity at Pseudomonas aeruginosa QSIS2 LasR-mediated quorum sensing co-expressing SacB1 assessed as inhibition of 3-oxo-C12-HSL-induced luminescence at 0.5 mM after 24 hrs by reporter gene assay; type: functional
[26] = tested on: Pseudomonas aeruginosa; assay: Antimicrobial activity against Pseudomonas aeruginosa PAO1 assessed as reduction of cell viability at 1 mM incubated for 24 hrs post-biofilm growth by CTB staining; type: functional; in short: as §6
[27] = tested on: Pseudomonas aeruginosa; assay: Antibacterial activity against Pseudomonas aeruginosa PAO1 after 20 hrs by broth microdilution assay; type: functional; details: PAO1, 20 h; in short: as §1
[28] = tested on: Pseudomonas aeruginosa; assay: Antagonist activity at Pseudomonas aeruginosa QSIS2 LasR-mediated quorum sensing co-expressing SacB1 assessed as inhibition of 3-oxo-C12-HSL-induced luminescence at 0.25 mM […] by reporter gene assay; type: functional
[29] = target: T1, Transcriptional activator protein LuxR (Aliivibrio fischeri); assay: (§8) Antagonist activity at Vibrio fischeri LuxR-mediated quorum sensing expressed in Escherichia coli JB523 assessed as inhibition of C6-HSL-induced GFP expression after 24 hrs by reporter gene assay; type: functional; in short: as §4
[30] = target: T1, Transcriptional activator protein LuxR (Aliivibrio fischeri); assay: Antagonist activity at Vibrio fischeri LuxR-mediated quorum sensing expressed in Escherichia coli JB523 assessed as inhibition of C6-HSL-induced GFP expression at 1 mM after 24 hrs by reporter gene assay; type: functional; in short: as §4
[31] = target: T2, Transcriptional activator protein LuxR (Aliivibrio fischeri, UniProt P12746); assay: as §8; type: functional; in short: as §4
T2 sequence (P12746 whole entry): T1 sequence (whole entry)

Row | Structure (SMILES) | MIC [1] [µM] | inhibition [2] | MIC [3] [µM] | CC50 at 72 h [4] [µM] | Activity [5] | inhibition [6] | Activity [7] [%] | Activity [8] | Activity [10] | inhibition [11] | inhibition [12] [%] | Activity [13] | Activity [14] | Activity [15] | Activity [16] | Activity [17] | inhibition at 1000 µM [18] [%] | Activity [19] | Activity [20] | Activity [21] | further results
1 | O=C1OCCC1n1cc(CCc2ccccc2)nn1 (stereo unspecified) | 10000 (≈ 2570 µg/mL) | 15.8% | 5000 (≈ 1290 µg/mL) | > 1000 | 39.1% | 43.2% | 81.4 | Active | Dose-dependent effect | inactive | 25.7 | 36% | Active | Active | Active | 41.5% | 40 | inactive | inactive | inactive | inhibition at 1000 µM [9]: 40%; Activity [22]: 67.2%; Activity [23]: inactive; MIC [24]: 5000 µM (≈ 1290 µg/mL); inhibition [25]: 35.2%; Activity [26]: 37%; MIC [27]: 2500 µM (≈ 643 µg/mL); inhibition [28]: 25.3%; inhibition [29]: Dose-dependent effect; inhibition [30]: 29.2%
2 | CCCCCCCCc1cn(C2CCOC2=O)nn1 (stereo unspecified) | 5000 (≈ 1330 µg/mL) | inactive | 2500 (≈ 663 µg/mL) | > 1000 | inactive | inactive | 29 | Active | Dose-dependent effect | 34.1% | 59.8 | 38% | Active | Active | Active | inactive | 68 | 5.2% | inactive | inactive | inhibition [9]: inactive; Activity [22]: 19.4%; Activity [23]: 10.6%; MIC [24]: 2500 µM (≈ 663 µg/mL); inhibition [25]: inactive; Activity [26]: 28%; MIC [27]: 2500 µM (≈ 663 µg/mL); inhibition [28]: inactive; IC50 [31]: 308 µM; inhibition [29]: Dose-dependent effect; inhibition [30]: 71.6%
3 | CCCCCCCCCCCCc1cn(C2CCOC2=O)nn1 (stereo unspecified) | 2500 (≈ 804 µg/mL) | 10.6% | 2500 (≈ 804 µg/mL) | 670 | 28.7% | 36.5% | 45.5 | Active | Dose-dependent effect | inactive | 23.7 | Active | Active | Active | Active | 32% | 70 | inactive | inactive | inactive | inhibition at 1000 µM [9]: 46%; Activity [22]: 43.8%; Activity [23]: inactive; MIC [24]: 2500 µM (≈ 804 µg/mL); inhibition [25]: 30.9%; Activity [26]: Active; MIC [27]: 2500 µM (≈ 804 µg/mL); inhibition [28]: 12.8%; inhibition [29]: Dose-dependent effect; inhibition [30]: 34.4%
